Assay results as given in ChEMBL document CHEMBL2424601, “Synthetic chondramide A analogues stabilize filamentous actin and block invasion by Toxoplasma gondii” (J Nat Prod, 2013).
The source made the active and inactive calls. No cut-off for these calls is given here.

Experiments:
[1] = tested on: Toxoplasma gondii; assay: Antiparasitic activity against Toxoplasma gondii expressing beta-galactosidase infected in HFF assessed as parasite growth inhibition after 72 hrs; format: functional, organism-based
Summary of the method: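 β-gal-expressing parasites preincubated 30 min with compound dilutions in DMEM/10% FBS/gentamicin containing 0.2% DMSO, then inoculated at 500/well onto confluent HFF monolayers and cultured continuously; 72 h at 37 °C, 5% CO2. Lysed cells read with chlorophenol red-β-d-galactopyranoside at A570, normalized to untreated control; EC50 from variable-slope log(inhibitor)-response fit, three experiments (n = 4 replicates).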

[2] = tested on: Toxoplasma gondii; assay: Antiparasitic activity against Toxoplasma gondii expressing beta-galactosidase infected in HFF assessed as parasite growth inhibition treated for 2 hrs followed by washout measured after 48 hrs after 72 hrs relative to continuous culture in presence of drug for 48 hrs; format: functional
Summary of the method: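 β-gal-expressing T. gondii preincubated 30 min with compound dilutions in complete DMEM (10% FBS, gentamicin, 0.2% DMSO), 500 parasites/well onto confluent HFF; compound washed out after 2 h versus continuous exposure; 72 h at 37 °C, 5% CO2. Lysis, chlorophenol red-β-D-galactopyranoside, A570 normalized to untreated; variable-slope log(inhibitor)-response fit; three experiments, n = 4.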

[3] = target: Actin (Toxoplasma gondii) (UniProt P53476); assay: Induction of Toxoplasma gondii N-terminally his-tagged recombinant actin polymerization after 1 hr
Sequence of Actin (Toxoplasma gondii) (P53476 whole entry): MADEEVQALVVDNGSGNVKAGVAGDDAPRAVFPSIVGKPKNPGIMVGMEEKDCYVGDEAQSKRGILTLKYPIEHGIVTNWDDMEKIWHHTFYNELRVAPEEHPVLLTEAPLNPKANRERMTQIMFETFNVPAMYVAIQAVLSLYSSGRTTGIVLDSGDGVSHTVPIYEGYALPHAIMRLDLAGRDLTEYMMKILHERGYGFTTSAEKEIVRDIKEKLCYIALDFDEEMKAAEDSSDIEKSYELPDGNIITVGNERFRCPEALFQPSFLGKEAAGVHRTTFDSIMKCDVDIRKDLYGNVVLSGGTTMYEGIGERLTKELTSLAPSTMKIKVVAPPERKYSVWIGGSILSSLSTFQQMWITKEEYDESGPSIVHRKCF
Summary of the method: (§1)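 His-tagged TgACTI from baculovirus, Ni-NTA purified, cleared at 100000g; 5 μM actin in F-buffer (50 mM KCl, 2 mM MgCl2, 1 mM ATP) with compound plus Alexa 488 phalloidin 1.2 U/μL, 1 h; filaments imaged by fluorescence microscopy (63× oil); lengths averaged over three filaments per point.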

[4] = tested on: HFF; assay: Cytotoxicity against HFF after 72 hrs; format: cell-based; conditions: human
Summary of the method: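 Confluent HFF monolayers given serial dilutions in complete DMEM with 0.2% DMSO for 72 h; viable cells by MTS colorimetric assay, normalized to untreated cells.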

[5] = target: Actin (Toxoplasma gondii) (UniProt P53476); assay: Induction of Toxoplasma gondii N-terminally his-tagged recombinant actin polymerization at 2 uM after 1 hr using phalloidin staining by fluorescence microscopic analysis; summary of the method: as §1
[6] = target: Actin (Toxoplasma gondii) (UniProt P53476); assay: Induction of Toxoplasma gondii N-terminally his-tagged recombinant actin polymerization at 0.25 uM after 1 hr using phalloidin staining by fluorescence microscopic analysis; summary of the method: as §1

SMILES: CO[C@@H]1C(=O)O[C@H](C)[C@H](C)/C=C(\C)C[C@H](C)C(=O)N[C@@H](C)C(=O)N(C)[C@H](Cc2c[nH]c3ccccc23)C(=O)N[C@H]1c1ccc(F)cc1
- EC50 [1]: 320 nM

SMILES: CO[C@@H]1C(=O)O[C@H](C)[C@H](C)/C=C(\C)C[C@H](C)C(=O)N[C@@H](C)C(=O)N(C)[C@H](Cc2c[nH]c3ccccc23)C(=O)N[C@H]1c1ccc(C)cc1
- EC50 [1]: 530 nM

SMILES: C/C1=C\[C@H](C)C[C@H](C)OC(=O)C[C@H](c2ccc(O)cc2)NC(=O)[C@@H](Cc2c(Br)[nH]c3ccccc23)N(C)C(=O)[C@H](C)NC(=O)[C@@H](C)C1 [JASPAMIDE]
- fold change (FC) [2]: 1.5
- Activity [3]: Active
- Activity [4]: Toxic
- EC50 [1]: 340 nM

SMILES: CO[C@@H]1C(=O)O[C@H](C)[C@H](C)/C=C(\C)C[C@H](C)C(=O)N[C@@H](C)C(=O)N(C)[C@H](Cc2c[nH]c3ccccc23)C(=O)N[C@H]1c1ccccc1
- fold change (FC) [2]: 1.5
- Activity [5]: Active
- Activity [6]: Active
- Activity [3]: Dose-dependent effect
- EC50 [1]: 510 nM

SMILES: CO[C@@H]1C(=O)O[C@H](C)[C@H](C)/C=C(\C)C[C@H](C)C(=O)N[C@@H](C)C(=O)N(C)[C@H](Cc2c[nH]c3ccccc23)C(=O)N[C@H]1c1ccc(CO)cc1
- EC50 [1]: 740 nM

SMILES: CO[C@@H]1C(=O)O[C@H](C)[C@H](C)/C=C(\C)C[C@H](C)C(=O)N[C@@H](C)C(=O)N(C)[C@H](Cc2c[nH]c3ccccc23)C(=O)N[C@H]1c1ccc([N+](=O)[O-])cc1
- EC50 [1]: 610 nM

SMILES: CO[C@@H]1C(=O)O[C@H](C)[C@H](C)/C=C(\C)C[C@H](C)C(=O)N[C@@H](C)C(=O)N(C)[C@H](Cc2c[nH]c3ccccc23)C(=O)N[C@H]1c1ccc(C#N)cc1
- EC50 [1]: 380 nM

SMILES: CO[C@@H]1C(=O)O[C@H](C)[C@H](C)/C=C(\C)C[C@H](C)C(=O)N[C@@H](C)C(=O)N(C)[C@H](Cc2c[nH]c3ccccc23)C(=O)N[C@H]1c1ccc(CCO)cc1
- EC50 [1]: 600 nM

SMILES: CO[C@@H]1C(=O)O[C@H](C)[C@H](C)/C=C(\C)C[C@H](C)C(=O)N[C@@H](C)C(=O)N(C)[C@H](Cc2c[nH]c3ccccc23)C(=O)N[C@H]1c1ccc(O)cc1
- Activity [5]: Active
- Activity [6]: Active
- Activity [3]: Dose-dependent effect
- Activity [4]: Toxic
- EC50 [1]: 560 nM

SMILES: CO[C@@H]1C(=O)O[C@H](C)[C@H](C)/C=C(\C)C[C@H](C)C(=O)N[C@@H](C)C(=O)N(C)[C@H](Cc2c[nH]c3ccccc23)C(=O)N[C@H]1c1ccc(C(N)=O)cc1
- EC50 [1]: ≥ 45000 nM

SMILES: CO[C@@H]1C(=O)O[C@H](C)[C@H](C)/C=C(\C)C[C@H](C)C(=O)N[C@@H](C)C(=O)N(C)[C@H](Cc2c(Cl)[nH]c3ccccc23)C(=O)N[C@H]1c1ccc(O)cc1
- Activity [4]: Toxic
- EC50 [1]: 220 nM

SMILES: C/C1=C\[C@@H](C)[C@@H](C)OC(=O)C[C@H](c2ccc(O)cc2)NC(=O)[C@@H](Cc2c[nH]c3ccccc23)N(C)C(=O)[C@H](C)NC(=O)[C@@H](C)C1
- Activity [4]: Toxic
- EC50 [1]: 480 nM

SMILES: CO[C@@H]1C(=O)O[C@H](C)[C@H](C)/C=C(\C)C[C@H](C)C(=O)N[C@@H](C)C(=O)N(C)[C@H](Cc2c[nH]c3ccccc23)C(=O)N[C@H]1c1ccc(-c2ccccc2)cc1
- EC50 [1]: 1340 nM

SMILES: CO[C@@H]1C(=O)O[C@H](C)[C@H](C)/C=C(\C)C[C@H](C)C(=O)N[C@@H](C)C(=O)N(C)[C@H](Cc2c[nH]c3ccccc23)C(=O)N[C@H]1c1ccc(N)cc1
- EC50 [1]: 660 nM

SMILES: COc1ccc([C@@H]2NC(=O)[C@@H](Cc3c[nH]c4ccccc34)N(C)C(=O)[C@H](C)NC(=O)[C@@H](C)C/C(C)=C/[C@@H](C)[C@@H](C)OC(=O)[C@H]2OC)cc1
- EC50 [1]: 690 nM
